Reference: ChEMBL document CHEMBL2424625, “Synthesis and structure-activity relationships of novel indazolyl glucocorticoid receptor partial agonists” (Bioorg Med Chem Lett, 2013)

Tests used:
[1] = target: T1, Mineralocorticoid receptor (Homo sapiens, UniProt P08235); test: Agonist activity at mineralocorticoid receptor in human A549 cells by fluorescence assay; type: cell-based
T1 sequence (P08235 whole entry): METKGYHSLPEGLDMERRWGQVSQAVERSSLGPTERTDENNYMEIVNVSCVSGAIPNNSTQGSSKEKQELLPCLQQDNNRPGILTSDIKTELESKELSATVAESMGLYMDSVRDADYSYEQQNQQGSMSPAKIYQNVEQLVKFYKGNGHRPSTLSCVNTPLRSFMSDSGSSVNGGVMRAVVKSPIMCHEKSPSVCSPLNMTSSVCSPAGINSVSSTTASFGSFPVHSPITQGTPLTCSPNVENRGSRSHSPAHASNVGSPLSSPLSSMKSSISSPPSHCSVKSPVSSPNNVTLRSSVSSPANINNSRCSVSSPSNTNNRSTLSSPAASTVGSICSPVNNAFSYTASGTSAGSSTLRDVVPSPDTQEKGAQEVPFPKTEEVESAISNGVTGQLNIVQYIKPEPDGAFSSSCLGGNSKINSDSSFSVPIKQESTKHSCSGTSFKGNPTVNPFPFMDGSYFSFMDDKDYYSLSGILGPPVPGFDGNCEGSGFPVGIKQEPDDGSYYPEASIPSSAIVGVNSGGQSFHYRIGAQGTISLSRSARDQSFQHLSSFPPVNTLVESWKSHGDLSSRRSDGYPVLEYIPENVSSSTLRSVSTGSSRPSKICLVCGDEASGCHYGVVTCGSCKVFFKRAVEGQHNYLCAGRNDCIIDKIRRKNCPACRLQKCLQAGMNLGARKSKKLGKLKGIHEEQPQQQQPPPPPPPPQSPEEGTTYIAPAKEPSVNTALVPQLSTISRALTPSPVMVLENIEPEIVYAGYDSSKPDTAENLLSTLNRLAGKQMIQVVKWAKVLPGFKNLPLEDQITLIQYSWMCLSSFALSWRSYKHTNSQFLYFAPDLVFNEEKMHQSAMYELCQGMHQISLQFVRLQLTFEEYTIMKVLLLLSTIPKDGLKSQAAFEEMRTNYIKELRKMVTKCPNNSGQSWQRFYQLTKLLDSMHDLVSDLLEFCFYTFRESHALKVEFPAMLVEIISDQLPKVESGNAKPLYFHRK
Summary of the method: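 A549 cells were run in MR agonist mode with aldosterone as positive control. EC50 was reported with % maximal efficacy, as means of duplicate experiments.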

Progesterone receptor = target: T2, Progesterone receptor (Homo sapiens, UniProt P06401); test: Binding affinity to progesterone receptor (unknown origin) by fluorescence assay
T2 sequence (P06401 whole entry): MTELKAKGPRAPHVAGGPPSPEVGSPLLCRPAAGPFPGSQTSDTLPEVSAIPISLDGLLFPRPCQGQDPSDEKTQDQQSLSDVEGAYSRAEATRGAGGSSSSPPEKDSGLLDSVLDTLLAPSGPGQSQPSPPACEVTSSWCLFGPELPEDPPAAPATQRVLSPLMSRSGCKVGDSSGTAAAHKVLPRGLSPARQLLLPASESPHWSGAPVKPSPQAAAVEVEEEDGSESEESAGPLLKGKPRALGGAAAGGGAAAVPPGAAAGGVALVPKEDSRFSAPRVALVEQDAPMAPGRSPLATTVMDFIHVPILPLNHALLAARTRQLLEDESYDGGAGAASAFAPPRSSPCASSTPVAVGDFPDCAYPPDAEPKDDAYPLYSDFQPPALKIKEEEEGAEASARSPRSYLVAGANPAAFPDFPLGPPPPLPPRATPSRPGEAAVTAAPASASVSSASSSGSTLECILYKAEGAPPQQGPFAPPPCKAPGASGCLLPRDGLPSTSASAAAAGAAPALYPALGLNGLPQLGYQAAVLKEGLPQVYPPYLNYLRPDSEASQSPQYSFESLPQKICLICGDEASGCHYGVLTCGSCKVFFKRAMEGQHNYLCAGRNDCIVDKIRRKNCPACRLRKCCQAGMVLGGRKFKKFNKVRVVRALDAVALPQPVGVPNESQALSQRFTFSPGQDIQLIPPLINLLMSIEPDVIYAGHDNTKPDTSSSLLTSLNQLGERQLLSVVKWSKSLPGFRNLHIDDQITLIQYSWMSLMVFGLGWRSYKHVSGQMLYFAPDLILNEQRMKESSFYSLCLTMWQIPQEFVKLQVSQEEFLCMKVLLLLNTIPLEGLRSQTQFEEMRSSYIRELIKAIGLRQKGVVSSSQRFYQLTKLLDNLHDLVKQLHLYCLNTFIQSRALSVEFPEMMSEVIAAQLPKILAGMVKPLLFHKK
Summary of the method: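 Fluorescence polarization competition between test compound and a fluorescently labeled ligand for binding to full-length receptor or its ligand binding domain. IC50 was fit to the signal by four-parameter logistic equation. Ki = IC50/(1 + ligand concentration/Kd) (Cheng–Prusoff).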

Glucocorticoid receptor [2] = target: T3, Glucocorticoid receptor (Homo sapiens, UniProt P04150); test: Transactivation activity at glucocorticoid receptor ligand binding domain (unknown origin) expressed in human Hela cells co-expressing GAL4 DNA binding domain assessed as NP-1-stimulated GRE activation by luciferase reporter gene assay; type: cell-based
T3 sequence (P04150 whole entry): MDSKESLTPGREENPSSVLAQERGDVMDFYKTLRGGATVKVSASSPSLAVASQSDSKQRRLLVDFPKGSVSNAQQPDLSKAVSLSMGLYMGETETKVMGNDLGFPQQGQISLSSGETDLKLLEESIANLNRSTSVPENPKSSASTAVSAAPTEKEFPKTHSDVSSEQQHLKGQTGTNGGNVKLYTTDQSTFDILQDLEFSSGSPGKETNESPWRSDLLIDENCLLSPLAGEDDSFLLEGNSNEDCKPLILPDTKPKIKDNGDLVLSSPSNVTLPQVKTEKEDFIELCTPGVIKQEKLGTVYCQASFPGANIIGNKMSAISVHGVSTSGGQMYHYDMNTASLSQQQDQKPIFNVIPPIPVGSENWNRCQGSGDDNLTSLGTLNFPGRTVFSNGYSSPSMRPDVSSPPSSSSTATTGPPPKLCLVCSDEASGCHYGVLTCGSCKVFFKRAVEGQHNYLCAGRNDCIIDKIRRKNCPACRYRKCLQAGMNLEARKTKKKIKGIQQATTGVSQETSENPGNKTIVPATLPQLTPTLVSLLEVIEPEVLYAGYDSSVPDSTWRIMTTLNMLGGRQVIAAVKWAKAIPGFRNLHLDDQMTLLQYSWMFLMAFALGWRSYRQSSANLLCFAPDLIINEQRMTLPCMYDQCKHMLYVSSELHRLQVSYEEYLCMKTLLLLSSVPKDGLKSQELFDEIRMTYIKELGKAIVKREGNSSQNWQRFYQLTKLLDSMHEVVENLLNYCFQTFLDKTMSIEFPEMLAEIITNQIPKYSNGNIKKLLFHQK

Glucocorticoid receptor [3] = target: T3, Glucocorticoid receptor; test: Transrepression activity at glucocorticoid receptor in human A549 cells assessed as inhibition of PMA-stimulated AP1 response element by luciferase reporter gene assay; type: cell-based

| IC50 [1] [nM] | Ki (Progesterone receptor) [nM] | EC50 (Glucocorticoid receptor [2]) [nM] | EC50 (Glucocorticoid receptor [3]) [nM] | SMILES |
| --- | --- | --- | --- | --- |
| > 5000 | 406 | 202 | 20.4 | CC(C)(CNS(=O)(=O)CC(F)(F)F)[C@@H](c1ccccc1)c1ccc2c(cnn2-c2ccc(F)cc2)c1 |
| > 5000 | > 5000 | 129 | 12.4 | CC(C)(CNC(=O)CC(F)(F)F)[C@@H](c1ccccc1)c1ccc2c(cnn2-c2ccc(F)cc2)c1 |
| > 5000 | > 5000 | 429 | 57 | CC(C)(C)NC(=O)NCC(C)(C)[C@@H](c1ccccc1)c1ccc2c(cnn2-c2ccc(F)cc2)c1 |
